Measurements reported in ChEMBL document CHEMBL3046016, “Antifeedant and growth inhibitory effects of some neo-clerodane diterpenoids isolated from Clerodendron species (Verbenaceae) on Earias vitella and Spodoptera litura” (2003).

Experiments:
Format in all cases: functional
Earias vittella [1] = assay: Insecticidal activity against third-instar larval stage of Earias vitella assessed as total larval duration time at 0.5 ug/cm3 administered through artificial diet containing Abelmoschus esculentus seed powder (reference value: 8.2 +/- 0.48 days)
Earias vittella [2] = assay: Insecticidal activity against adult Earias vitella assessed as adult emergence at 0.5 ug/cm3 administered through artificial diet containing Abelmoschus esculentus seed powder (reference value: 88%)
Earias vittella [3] = assay: Insecticidal activity against third-instar larval stage of Earias vitella assessed as larval mortality at 0.5 ug/cm3 administered through artificial diet containing Abelmoschus esculentus seed powder (reference value: 4%)
Spodoptera litura [4] = assay: Antifeedant activity against third-instar larval stage of Spodoptera litura in compound-treated castor leaves assessed as decrease in diet consumption at 0.5 ug/cm2 after 24 hr by no-choice leaf disk assay relative to acetone-treated control; parameters: scale not given: the % may be the effect or the level left
Summary of the method: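 Larvae were reared on castor leaves at 25 ± 2 °C. In a no-choice test, compound in acetone was painted on the abaxial side of castor leaf disks and air-dried. Five freshly molted third-instar larvae, starved 4 h, were placed per Petri dish with wet cotton. There were five replicates. After 24 h, consumed leaf area was read on a leaf area meter. %AF = 100 − (treated/control)×100.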

Earias vittella [5] = assay: Insecticidal activity against male adult Earias vitella assessed as adult longevity time at 0.5 ug/cm3 administered through artificial diet containing Abelmoschus esculentus seed powder (reference value: 8.2 +/- 0.4 days)
Earias vittella [6] = assay: Insecticidal activity against pupal stage of Earias vitella assessed as pupal weight at 0.5 ug/cm3 administered through artificial diet containing Abelmoschus esculentus seed powder (reference value: 88.2 +/- 4.01 mg)
Earias vittella [7] = assay: Antifeedant activity against third-instar larval stage of Earias vitella assessed as decrease in diet consumption at 0.5 ug/cm3 administered through artificial diet containing Abelmoschus esculentus seed powder after 24 hr relative to acetone-treated control; parameters: scale not given: the % may be the effect or the level left
Summary of the method: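 Artificial diet was modified Klein medium with bhendi (Abelmoschus esculentus) seed powder in place of alfalfa. Compound in acetone was mixed into bhendi meal 12 h before diet preparation so the solvent evaporated. One 3 g diet cube was given to five freshly molted third-instar larvae in a muslin-covered container. After 24 h the cubes were weighed. %AF = 100 − (treated/control)×100.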

Spodoptera litura [8] = assay: Insecticidal activity against adult Spodoptera litura in compound-treated castor leaves assessed as adult emergence at 0.5 ug/cm2 relative to control
Spodoptera litura [9] = assay: Insecticidal activity against female adult Spodoptera litura in compound-treated castor leaves assessed as adult longevity time at 0.5 ug/cm2 (reference value: 10 +/- 0.63 days)
Earias vittella [10] = assay: Insecticidal activity against adult Earias vitella assessed as adult deformity at 0.5 ug/cm3 administered through artificial diet containing Abelmoschus esculentus seed powder (reference value: 4%)
Earias vittella [11] = assay: Insecticidal activity against female adult Earias vitella assessed as adult longevity time at 0.5 ug/cm3 administered through artificial diet containing Abelmoschus esculentus seed powder (reference value: 8.6 +/- 0.48 days)
Earias vittella [12] = assay: Insecticidal activity against pupal stage of Earias vitella assessed as pupal mortality at 0.5 ug/cm3 administered through artificial diet containing Abelmoschus esculentus seed powder (reference value: 8%)
Spodoptera litura [13] = assay: Insecticidal activity against pupal stage of Spodoptera litura in compound-treated castor leaves assessed as pupal mortality at 0.5 ug/cm2 relative to control
Earias vittella [14] = assay: Insecticidal activity against pupal stage of Earias vitella assessed as pupal duration time at 0.5 ug/cm3 administered through artificial diet containing Abelmoschus esculentus seed powder (reference value: 6.4 +/- 0.21 days)
Spodoptera litura [15] = assay: Insecticidal activity against third-instar larval stage of Spodoptera litura in compound-treated castor leaves assessed as total larval duration time at 0.5 ug/cm2 (reference value: 12.4 +/- 0.48 days)
Spodoptera litura [16] = assay: Insecticidal activity against male adult Spodoptera litura in compound-treated castor leaves assessed as adult longevity time at 0.5 ug/cm2 (reference value: 9.4 +/- 0.48 days)
Spodoptera litura [17] = assay: Insecticidal activity against third-instar larval stage of Spodoptera litura in compound-treated castor leaves assessed as larval mortality at 0.5 ug/cm2 relative to control
Spodoptera litura [18] = assay: Insecticidal activity against pupal stage of Spodoptera litura in compound-treated castor leaves assessed as pupal weight at 0.5 ug/cm2 (reference value: 302.4 +/- 5.9 mg)
Spodoptera litura [19] = assay: Insecticidal activity against pupal stage of Spodoptera litura in compound-treated castor leaves assessed as pupal duration time at 0.5 ug/cm2 (reference value: 9.2 +/- 0.74 days)
Spodoptera litura [20] = assay: Insecticidal activity against adult Spodoptera litura in compound-treated castor leaves assessed as adult deformity at 0.5 ug/cm2 relative to control

## C/C=C(\C)C(=O)O[C@H]1C[C@@H](OC(C)=O)[C@@]2(C(=O)OC)CO[C@H]3[C@@H](O)[C@@](C)([C@]45O[C@@]4(C)[C@@H]4C[C@H]5O[C@@H]5OC=C[C@@]54O)[C@H]4[C@]1(CO[C@]4(O)C(=O)OC)[C@@H]32 [AZADIRACHTIN A]
Earias vittella [1]
  Time: 11 days
Earias vittella [2]
  Activity: 37%
Earias vittella [3]
  mortality: 68%
Spodoptera litura [4]
  Activity: 79.2%
Earias vittella [5]
  Time: 6.6 days
Earias vittella [6]
  Activity: 59.2 mg
Earias vittella [7]
  Activity: 79.2%
Spodoptera litura [8]
  Activity: 42.8%
Spodoptera litura [9]
  Time: 7 days
Earias vittella [10]
  Activity: 25%
Earias vittella [11]
  Time: 6.8 days
Earias vittella [12]
  mortality: 37.5%
Spodoptera litura [13]
  mortality at 0.5 µg/cm2: 28%
Earias vittella [14]
  Time: 8.4 days
Spodoptera litura [15]
  Time: 13.9 days
Spodoptera litura [16]
  Time: 7.2 days
Spodoptera litura [17]
  mortality at 0.5 µg/cm2: 78%
Spodoptera litura [18]
  Activity: 247.2 mg
Spodoptera litura [19]
  Time: 11 days
Spodoptera litura [20]
  Activity: 28.5%
